System: MS2 coat protein
Test: apparent Kd, MS2 coat protein; higher = weaker binding; RNA-MaP array
Procedure, shortened: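 With or without input ligand, designed RNAs transcribed on an Illumina sequencing chip from sequenced DNA templates were incubated at room temperature with fluorescently labeled MS2 coat protein at 1.5 nM to 3 μM. The buffer was Tris-HCl pH 7.5 with KCl, MgCl2, BSA, DTT, tRNA and Tween20, and incubation ran 0.8–1.5 h at the lowest and 10–20 min at the highest concentrations. Apparent Kd is reported as the median of fits to binding curves from individual clusters. Designs measured on fewer than 10 clusters are not included.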

[1] = designed as: ON switch for flavin mononucleotide, no ligand
[2] = ligand present: flavin mononucleotide, designed as: ON switch for flavin mononucleotide
[3] = designed as: OFF switch for flavin mononucleotide, no ligand
[4] = ligand present: flavin mononucleotide, designed as: OFF switch for flavin mononucleotide
[5] = designed as: OFF switch for theophylline, no ligand
[6] = ligand present: theophylline, designed as: OFF switch for theophylline

| Sequence | apparent Kd [1] [nM] | apparent Kd [2] [nM] | apparent Kd [3] [nM] | apparent Kd [4] [nM] | also measured |
| --- | --- | --- | --- | --- | --- |
| UACUGUCUAACGGCCGCCACUCAGUCUCGGUUGAUUAUCUUAAGUGACAUGAGGAUCACCCAUGUGAGGACCGGGUUGUGCAUAA | – | – | – | – | apparent Kd (designed as: OFF switch for tryptophan, no ligand): 76 nM; apparent Kd (ligand present: tryptophan, designed as: OFF switch for tryptophan): 136 nM |
| AAAAUACAUGAGGAUCACCCAUGUGCUUUCUAUUCAGGAUAUGGUGGUACAGUGGACAUACCAGAAGGGAAUGAAA | 11.1 | 8.34 | – | – | – |
| UGACCGUUAAUAGGAUAUGUUCUCUUCCACAUGAGGAUCACCCAUGUAAACUAUUGUGAAACUGGACAGAAGGAUUAAACAUUG | – | – | 17.1 | 14.1 | – |
| GCAUGACAUGAGGAUCACCCAUGUGAAUUGUAGGAAGGAUAUAAUACUUGAUCCGCUGUCUUAGAAGGUCCAUAAU | 28.6 | 19.6 | – | – | – |
| CCGCCACUACAUGAGGAUCACCCAUGUGAACCGUAGAACAUGAGAAGGUGCCUAAAGCUCGAGGGCAAGGAUAUCAACCGCCGC | 125 | 97.5 | – | – | – |
| UUAGUACUAGGAUAUACGAUGGAAAGGAGAGCCUUACAAAUACAUGAGGAUCACCCAUGUAGAAGGAGUUGCCA | – | – | 6.27 | 5.93 | – |
| CGCGUGUUCGAGGAUAUGGAACUGAUAUUAGACCCAGAAGGCGAGACAUGAGGAUCACCCAUGUGAGGACUAAC | – | – | 18.6 | 53.8 | – |
| UCCACACAUGAGGAUCACCCAUGUUGACAUUAUUGAGGAUAUCGGAGUGAAGGUUCGGUUCGAGAAGGCAACCAGA | 19.8 | 14.8 | – | – | – |
| UUUCUGUUACAGAAGGGAAGGAAACAUGAGGAUCACCCAUGUCCACGCCGUUUACAUUCGGCCGUUCAGGAUAUGUCAUAUUGA | 23.1 | 17 | – | – | – |
| UAUUCUGACACAGAUACCAGUCAAUUCCGUGGCAAGUGCUACAUGAGGAUCACCCAUGUCGACCCUUGGCAGCUGAAGAGAUACA | – | – | – | – | apparent Kd [5]: 12.1 nM; apparent Kd [6]: 14.1 nM |
| GUACACUCCACAGGAUAUGGUGUAGACCCUACGCCAGAAGGGUGCGUGGGUACAUGAGGAUCACCCAUGUUAAGUUUACAUACG | – | – | 12.9 | 15.5 | – |
| AAACGAGAGACAGAUACCAGCGCAGGAACGGAGUAUGGUGACAUGAGGAUCACCCAUGUGCGCCCUUGGCAGCUGAGCCGUAUUG | – | – | – | – | apparent Kd [5]: 27.9 nM; apparent Kd [6]: 171 nM |
| UUGUGGGCGCUUCAGGAUAUCGCAAAAGAAACAUGAGGAUCACCCAUGUGGCCGAAGCAACUGGGCGAGAAGGGAAAGGCCCGAAG | 17.3 | 14.1 | – | – | – |
| CUCUCGGCAGGAUAUCGGCAGAUAAACAUGAGGAUCACCCAUGUGUUCUUAAAAUUCCGUCGAGAAGGGCCGCGAU | – | – | 4.68 | 5.16 | – |
| UAGAUAAGAAUCAAGGAUAUGAAAAGGCACACAUGAGGAUCACCCAUGUCAAGCACAAAAUGACGUCAGAAGGUGAUAAGCAGCAA | 57.6 | 35 | – | – | – |
| AAGGCGUCAGGAUAUACGUCAUCUUCAAAUAACAUAACAAUACAUGAGGAUCACCCAUGUAGAAGGGACCAGCC | – | – | 6.37 | 6.46 | – |
| CGUCACCUAAAAGGAUAUCUACAAUACAGGAUUGCGUCUCACAUGAGGAUCACCCAUGUGUGUCCAGAGAAGGUUUCGGCACGU | – | – | 8.55 | 8.34 | – |
| GACUAACAUGAGGAUCACCCAUGUGAAGAUACCAGUAAUUUCACCUACCCUUGGCAGCUUUUUUUGAACGGCCUGAAUGCCUUGU | – | – | – | – | apparent Kd (designed as: ON switch for theophylline, no ligand): 11.3 nM; apparent Kd (ligand present: theophylline, designed as: ON switch for theophylline): 17.1 nM |
| CGUUCCAGGGAGAAGGGCUACAAGAUCUUUCCAGCAGGAUAUCCCAACAUGAGGAUCACCCAUGUAGUCGUGUUAUUGGCUAUA | 243 | 86.4 | – | – | – |
| ACCGGAAAAGGAUAUCGAAUUAGCAACAUGAGGAUCACCCAUGUCUGUCGCUCGUGUAUUCGAGAAGGUUUCGCCC | – | – | 4.96 | 5.34 | – |
| CGGUUACAUGAGGAUCACCCAUGUUCCAUGGUUGAAGGAUAUGGCGACGGCGCGUGGGUACCAGAAGGUCAGGCAC | 26 | 19.6 | – | – | – |
| GUGCGCGUAAAAGGAUAUUCGGAUGAUAGAACUCGAAACUACAUGAGGAUCACCCAUGUCAAGAAGAAGAAGGUUUGGCGAAAU | – | – | 57.1 | 31.7 | – |
| UCGGACCGAGGAUAUACAGUUCGUGAAGGUAAGAUACACAGACAUGAGGAUCACCCAUGUAGAAGGCGGAGUCC | – | – | 12.1 | 15.6 | – |
